Test results published in ChEMBL document CHEMBL1221214, “Cytosporone B is an agonist for nuclear orphan receptor Nur77” (Nat Chem Biol, 2008).
Active and inactive are the calls of the source. No cut-off for these calls is given here.

Columns and labels:
Mus musculus [1] = test: Increase in blood glucose level in Nr4a1 deficient mouse C57BL/6 at 50 mg/kg, ip within 30 mins; assay type: functional; conditions: route intraperitoneal
Summary of the method: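 C57BL/6 mice (wild-type or Nr4a1-/-, six weeks old) fasted 16 h with water, then given 50 mg kg-1 intraperitoneally. DMSO (50 μl) or injection without vehicle served as controls. Tail-vein blood glucose was read by glucometer at 15, 30, 60, 90, 120, 180 and 300 min. Means ± s.e.m.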

Mus musculus [2] = organism: Mus musculus; test: Antiproliferative activity against mouse ME-Hep4 cells assessed as number of viable cells after 72 hrs by MTT assay; assay type: functional, cell-based
[3] = target: Nuclear receptor subfamily 4 group A member 1 (Mus musculus) (UniProt P12813); test: Agonist activity at Nur77 in wild-type mouse C57BL/6 assessed as hexokinase mRNA at 50 mg/kg, ip after 300 mins by real-time PCR analysis; assay type: functional, organism-based; design: dose 50 mg/kg
BGC-823 = test: Antitumor activity against human BGC823 cells expressing Nur77-WT xenografted in athymic nude mouse BALB/c assessed as increase in apoptotic cells by TUNEL assay
[4] = target: Nuclear receptor subfamily 4immunitygroup A member 1 (Homo sapiens, UniProt P22736); test: Induction of Nur77-SRC2 interaction in HEK293T cells by GST-pull-down assay; assay type: cell-based; conditions: HEK-293T
Summary of the method: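 293T cells transfected with Flag-SRC-1, -2 or -3 and treated at 10⁻⁶ M for 3 h. Lysates were incubated with GST-Nur77 or GST alone, and bound SRC was detected by pull-down against input levels.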

Chain of Nuclear receptor subfamily 4 group A member 1 (Mus musculus) (P12813 whole entry): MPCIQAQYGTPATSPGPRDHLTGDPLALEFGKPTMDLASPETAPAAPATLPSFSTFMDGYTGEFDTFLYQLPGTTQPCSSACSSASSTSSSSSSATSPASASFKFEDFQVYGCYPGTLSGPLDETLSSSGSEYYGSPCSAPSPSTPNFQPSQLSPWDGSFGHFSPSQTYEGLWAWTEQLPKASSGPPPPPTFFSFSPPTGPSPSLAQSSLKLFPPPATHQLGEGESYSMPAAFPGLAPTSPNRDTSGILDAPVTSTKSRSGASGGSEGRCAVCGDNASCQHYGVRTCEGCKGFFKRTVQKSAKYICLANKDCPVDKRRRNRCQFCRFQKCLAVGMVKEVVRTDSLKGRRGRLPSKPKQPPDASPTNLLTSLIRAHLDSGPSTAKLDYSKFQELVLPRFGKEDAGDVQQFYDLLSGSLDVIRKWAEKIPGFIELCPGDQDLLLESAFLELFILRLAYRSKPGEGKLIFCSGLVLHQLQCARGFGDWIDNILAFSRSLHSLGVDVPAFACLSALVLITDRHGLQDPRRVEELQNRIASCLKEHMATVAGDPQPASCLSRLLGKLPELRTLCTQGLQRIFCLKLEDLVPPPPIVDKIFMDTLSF
Chain of Nuclear receptor subfamily 4immunitygroup A member 1 (P22736 whole entry): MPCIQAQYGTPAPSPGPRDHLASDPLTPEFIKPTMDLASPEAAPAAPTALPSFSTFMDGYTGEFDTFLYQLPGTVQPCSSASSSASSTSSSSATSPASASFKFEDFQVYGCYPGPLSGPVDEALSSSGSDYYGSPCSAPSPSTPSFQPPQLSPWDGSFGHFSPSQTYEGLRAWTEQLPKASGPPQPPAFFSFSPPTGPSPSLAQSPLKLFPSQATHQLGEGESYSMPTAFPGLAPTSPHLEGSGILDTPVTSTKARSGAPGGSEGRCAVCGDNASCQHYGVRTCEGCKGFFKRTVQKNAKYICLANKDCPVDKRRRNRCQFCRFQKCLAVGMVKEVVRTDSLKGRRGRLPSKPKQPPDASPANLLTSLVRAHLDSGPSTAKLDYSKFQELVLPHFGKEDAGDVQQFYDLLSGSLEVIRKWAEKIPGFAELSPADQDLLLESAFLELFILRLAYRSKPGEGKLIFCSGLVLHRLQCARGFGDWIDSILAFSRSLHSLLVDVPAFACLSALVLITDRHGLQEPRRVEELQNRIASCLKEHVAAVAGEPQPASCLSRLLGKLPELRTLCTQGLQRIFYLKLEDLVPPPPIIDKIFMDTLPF

CCCCCCCC(=O)c1c(O)cc(O)cc1CC(=O)OCC [CYTOSPORONE B]
Activity (Mus musculus [1]): 5.8 mM | inhibition (Mus musculus [2]): Active | Activity [3]: inactive | Activity (BGC-823): Active | Activity [4]: Active
